What was measured:
[1] = test system: Nucleic Acid; assay: Ratio of drug level in hippocampus to cerebellum in rat assessed as radioactivity after 2 mins; assay type: ADME, tissue-based; conditions: in vivo
[2] = test system: Nucleic Acid; assay: Ratio of drug level in cortex to cerebellum in rat assessed as radioactivity after 60 mins; assay type: ADME, tissue-based; conditions: in vivo, 1 h
[3] = test system: Nucleic Acid; assay: Ratio of drug level in cortex to cerebellum in rat assessed as radioactivity after 120 mins; assay type: ADME, tissue-based; conditions: in vivo, 2 h
Summary of the method: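 Groups of three normal rats under isoflurane received the [18F] tracer (10–100 μCi in 0.2 ml sterile water containing 1 mg/mL BSA) into the femoral vein. They were killed by cervical dislocation under anesthesia at the stated time. Cortex, striatum, hippocampus, hypothalamus and cerebellum were dissected, weighed and gamma-counted. %dose/g was set against a 100-fold diluted dose aliquot, and each region was divided by cerebellum.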

[4] = test system: Heart; assay: Biodistribution in iv dosed rat heart after 120 mins; assay type: ADME, organism-based; conditions: in vivo, 2 h
Summary of the method: (§1)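 [18F]-labeled tracer was given to rats under isoflurane anesthesia: 0.2 ml sterile water with 1 mg/mL BSA and 10–100 μCi, into the femoral vein. Three rats per group. Animals were killed by cervical dislocation under anesthesia at the stated time. Organs were removed, weighed and counted. Uptake was calculated as percent dose against a 1% aliquot of the injected dose counted alongside.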

[5] = test system: Lung; assay: Biodistribution in iv dosed rat lungs after 2 mins; assay type: ADME, organism-based; conditions: in vivo; summary of the method: as §1
[6] = test system: Heart; assay: Biodistribution in iv dosed rat heart after 240 mins; assay type: ADME, organism-based; conditions: in vivo, 4 h; summary of the method: as §1
[7] = test system: Pancreas; assay: Biodistribution in iv dosed rat pancreas after 30 mins; assay type: ADME, organism-based; conditions: in vivo, 0.5 h
Summary of the method: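 Rats, 3 per group, under isoflurane. ¹⁸F tracer (10–100 μCi) in 0.2 ml sterile water with 1 mg/mL BSA injected into the femoral vein. Killed by cervical dislocation under anesthesia at the stated time. Organs removed, weighed and counted. % dose/organ calculated against counts of a 1% diluted aliquot of the injected dose.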

[8] = test system: Pancreas; assay: Biodistribution in iv dosed rat pancreas after 240 mins; assay type: ADME, organism-based; conditions: in vivo, 4 h
[9] = test system: Nucleic Acid; assay: Ratio of drug level in striatum to cerebellum in rat assessed as radioactivity after 2 mins; assay type: ADME, tissue-based; conditions: in vivo
[10] = test system: Heart; assay: Biodistribution in iv dosed rat heart after 60 mins; assay type: ADME, organism-based; conditions: in vivo, 1 h; summary of the method: as §1
[11] = test system: Pancreas; assay: Biodistribution in iv dosed rat pancreas after 120 mins; assay type: ADME, organism-based; conditions: in vivo, 2 h; summary of the method: as §1
[12] = test system: Striatum; assay: Biodistribution in iv dosed rat striatum assessed as radioactivity after 2 mins; assay type: ADME, organism-based; conditions: in vivo
[13] = test system: Brain; assay: Biodistribution in iv dosed rat brain after 2 mins; assay type: ADME, organism-based; conditions: in vivo; summary of the method: as §1
[14] = test system: Pancreas; assay: Biodistribution in iv dosed rat pancreas after 60 mins; assay type: ADME, organism-based; conditions: in vivo, 1 h
[15] = test system: Blood; assay: Biodistribution in iv dosed rat blood after 120 mins; assay type: ADME, organism-based; conditions: in vivo, 2 h; summary of the method: as §1
[16] = test system: Lung; assay: Biodistribution in iv dosed rat lungs after 60 mins; assay type: ADME, organism-based; conditions: in vivo, 1 h; summary of the method: as §1
[17] = test system: Cortex; assay: Biodistribution in iv dosed rat cortex assessed as radioactivity after 240 mins; assay type: ADME, organism-based; conditions: in vivo, 4 h
Summary of the method: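 Rats received the [18F] tracer under isoflurane anesthesia: 0.2 ml sterile water with 1 mg/mL BSA and 10–100 μCi, into the femoral vein. Three rats per group. After cervical dislocation under anesthesia, the cortex was dissected, weighed and gamma-counted. Percent dose/g was calculated against a 100-fold diluted aliquot of the injected dose.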

[18] = test system: Pancreas; assay: Biodistribution in iv dosed rat pancreas after 2 mins; assay type: ADME, organism-based; conditions: in vivo
[19] = test system: Muscle tissue; assay: Biodistribution in iv dosed rat muscle after 60 mins; assay type: ADME, organism-based; conditions: in vivo, 1 h; summary of the method: as §1
[20] = test system: Brain; assay: Biodistribution in iv dosed rat brain after 360 mins; assay type: ADME, organism-based; conditions: in vivo, 6 h; summary of the method: as §1
[21] = test system: Blood; assay: Biodistribution in iv dosed rat blood after 360 mins; assay type: ADME, organism-based; conditions: in vivo, 6 h; summary of the method: as §1
[22] = test system: Heart; assay: Biodistribution in iv dosed rat heart after 360 mins; assay type: ADME, organism-based; conditions: in vivo, 6 h; summary of the method: as §1
[23] = test system: Nucleic Acid; assay: Ratio of drug level in hippocampus to cerebellum in rat after 360 mins; assay type: ADME, tissue-based; conditions: in vivo, 6 h
[24] = test system: Lung; assay: Biodistribution in iv dosed rat lung after 360 mins; assay type: ADME, organism-based; conditions: in vivo, 6 h; summary of the method: as §1
[25] = test system: Muscle tissue; assay: Biodistribution in iv dosed rat muscle after 360 mins; assay type: ADME, organism-based; conditions: in vivo, 6 h; summary of the method: as §1
[26] = test system: Nucleic Acid; assay: Ratio of drug level in hypothalamus to cerebellum in rat after 360 mins; assay type: ADME, tissue-based; conditions: in vivo, 6 h
[27] = test system: Kidney; assay: Biodistribution in iv dosed rat kidney after 360 mins; assay type: ADME, organism-based; conditions: in vivo, 6 h; summary of the method: as §1
[28] = test system: Nucleic Acid; assay: Ratio of drug level in cortex to cerebellum in rat after 360 mins; assay type: ADME, tissue-based; conditions: in vivo, 6 h
[29] = test system: Zone of skin; assay: Biodistribution in iv dosed rat skin after 360 mins; assay type: ADME, organism-based; conditions: in vivo, 6 h
[30] = test system: Spleen; assay: Biodistribution in iv dosed rat spleen after 360 mins; assay type: ADME, organism-based; conditions: in vivo, 6 h
[31] = test system: Bone; assay: Biodistribution in iv dosed rat bone after 360 mins; assay type: ADME, organism-based, Bone element; conditions: in vivo, 6 h; summary of the method: as §1
[32] = test system: Liver; assay: Biodistribution in iv dosed rat liver after 360 mins; assay type: ADME, organism-based; conditions: in vivo, 6 h; summary of the method: as §1
[33] = test system: Nucleic Acid; assay: Ratio of drug level in striatum to cerebellum in rat after 360 mins; assay type: ADME, tissue-based; conditions: in vivo, 6 h

| Ratio [1] | Ratio [2] | Ratio [3] | Drug uptake [4] | Drug uptake [5] | Drug uptake [6] | Ratio [9] | Drug uptake [10] | Drug uptake [12] | Drug uptake [13] | Drug uptake [15] | Drug uptake [16] | Drug uptake [17] | Drug uptake [19] | SMILES | other results |
| --- | --- | --- | --- | --- | --- | --- | --- | --- | --- | --- | --- | --- | --- | --- | --- |
| 1.19 | 4.78 | 4.6 | 0.09 %ID | 13.21 %ID | 0.04 %ID | 1.22 | 0.12 %ID | 1.01 % ID/g | 1.84 %ID | 4.06 %ID | 1.4 %ID | 0.07 % ID/g | 8.24 %ID | CN(C)Cc1cc(OCC[18F])ccc1Sc1ccccc1N | Drug uptake [7]: 0.24 %ID; Drug uptake [8]: 0.04 %ID; Drug uptake [11]: 0.08 %ID; Drug uptake [14]: 0.19 %ID; Drug uptake [18]: 0.92 %ID |
| 0.88 | 2.41 | 2.9 | 0.19 %ID | 10.3 %ID | 0.12 %ID | 0.96 | 0.21 %ID | 1.02 % ID/g | 2.05 %ID | 6.19 %ID | 3.44 %ID | 0.82 % ID/g | 15.5 %ID | CN(C)Cc1cc(OCC[18F])ccc1Sc1ccc(Br)cc1N | Drug uptake [20]: 1.36 %ID; Drug uptake [21]: 4.75 %ID; Drug uptake [22]: 0.13 %ID; Ratio [23]: 3.08; Drug uptake [24]: 1.89 %ID; Drug uptake [25]: 8.98 %ID; Ratio [26]: 4.32; Drug uptake [27]: 1.13 %ID; Ratio [28]: 3.2; Drug uptake [29]: 6.52 %ID; Drug uptake [30]: 0.29 %ID; Drug uptake [31]: 15.3 %ID; Drug uptake [32]: 1.86 %ID; Ratio [33]: 3.8 |
